# Screening results deposited in PubChem BioAssay by several laboratories.
# Sampled rows, rich in hits. Any-hit rate of the full collection: about 3.8%.
# RAM network inh: yeast RAM network inhibition; inhibition, % at 50 µM; AID 868; actives 1.8% (n = 190,000); S. cerevisiae dse1pr::URA3 reporter, 5-FOA growth OD615, 2 d; analog-sensitive cbk1-as2 kinase mutant strain;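 active = inhibition above a set limit, 3 SD over mean compound inhibition, cut at about 8.4% in these data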;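 note: 0% = DMSO-only wells with no growth and 100% = 10 µM 1-NA-PP1 full growth; inhibition rescues growth on 5-FOA so higher OD means more RAM inhibition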
# Yeast life ext: yeast lifespan extension | S. cerevisiae growth with nicotinamide, OD615; deaD strain in restrictive glucose medium | inhibition of the nicotinamide effect, % at 10 µM | actives 0.68% (n = 130,000) | AID 775;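 active = inhibition above a set limit, placed 3 SD over the median of all compounds, cut at about 26% in these data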;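 note: 0% = nicotinamide-treated wells and 100% = cells grown without nicotinamide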
#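 assay system = DeaD-strain S. cerevisiae | measured by = absorbance at 615 nm | probe or stimulus = nicotinamide 1.5 mM | buffer or medium = CSMM-D glucose medium, restrictive | times = 48 h at 30 °C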
# BB579 growth dn: chemicals that inhibit yeast BB579 growth in restrictive medium (lifespan-shortening candidates); S. cerevisiae BB579 growth, OD615, 48 h; inhibition, % at 10 µM; actives 0.51% (n = 140,000); AID 804;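 active = inhibition above a set limit, 3 SD over the mean compound inhibition, cut at about 44% in these data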
#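 test system = yeast BB579 (DeaD) | buffer or medium = restrictive CSMM-D medium | doses = single compound dose of 10 µM, 0.25% DMSO final | times = 4 h preincubation and 48 h exposure at 30 °C | technique = culture absorbance at 615 nm | benchmarks = amphotericin B 10 µg/mL, positive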
# Measles CPE: protection of cells from measles virus. protection (pct of control), % at 4 µM. Measles virus-infected cells, CPE protection, absorbance. AID 841. actives 1.5% (n = 140,000); in the data active = protection mostly above about 24%, no sharp cut-off; inactive = mostly below about 26%
# * hit, by the source's call; x = not tested or not shown.
SMILES,RAM network inh,Yeast life ext,BB579 growth dn,Measles CPE
COC(=O)c1ccc(Cl)c(-c2ccc(/C=N/NC(=O)Nc3ccccc3)o2)c1,9.0*,-13,-66,7
N#CC(C(=O)OC1CCCCC1)c1nc2ccccc2nc1N1CCOCC1 (stereo not drawn),3,7,-27,12
O=[N+]([O-])c1cc(S(=O)(=O)N2CCCCCC2)ccc1F,2,66*,-7,3
CCN(CC)c1ccc(C=NCCc2ccc(S(N)(=O)=O)cc2)cc1,2,x,x,x
Cc1cc(C(=O)OCC(=O)Nc2ccc(F)cc2F)c(C)o1,4,-8,-54,37*
CC(OC(=O)/C=C/c1ccco1)C(=O)Nc1cccc([N+](=O)[O-])c1 (stereo not drawn),9.0*,5,-20,10
Cn1c(=O)c2c(nc(NCc3ccccc3)n2CCCc2ccccc2)n(C)c1=O,4,-2,-83,1
COc1ccc(NC(=O)C2CC(=O)N=C(N)S2)cc1 (stereo not drawn),0,x,x,x
COc1ccnc(Oc2ccccc2)c1C(=O)N/C=N/OCc1ccccc1F,1,x,x,x
Cc1ccc(SCc2ccc(C(=O)Nc3cc([N+](=O)[O-])ccc3C)cc2)cc1,10*,-8,-19,19
Cc1ccc2c(c1)CCCN2C(=O)c1ccoc1C,0,-20,-17,7
Cc1ccc(NC(=S)N(Cc2ccc(Cl)cc2)Cc2ccc(C(=O)O)cc2)cc1Cl,4,x,x,x
CC(=O)N1C(=O)/C(=C2\SC(=S)N(NS(=O)(=O)c3ccc(C)cc3)C2=O)c2ccccc21,11*,x,x,x
Cc1[nH]c2ccccc2c1N=Nc1ccccc1C(=O)O,9.8*,4,-68,2
COC(=O)c1sccc1N/N=C/c1cccc(OC)c1O,7,-3,-26,7
Cc1c(Br)c([N+](=O)[O-])nn1CC(=O)Nc1cccc2nonc12,8,x,x,x
Cc1ccc(-c2n[nH]c(=S)n2/N=C/c2ccncc2)cc1,3,x,x,x
COc1ccc(NC2CC(=O)N(c3cc([N+](=O)[O-])ccc3C)C2=O)cc1 (stereo not drawn),-1,x,x,x
Nc1[nH]c(N=NC(=O)c2ccc(Cl)cc2)c2ccccc12,1,-1,-34,45*
O=C(Cc1coc2ccc3ccccc3c12)Nc1nnc(C2CC2)s1,3,-13,-7,56*
CC1CC(CCC(=O)NC(=S)Nc2ccc(S(N)(=O)=O)cc2)C(=O)O1 (stereo not drawn),2,x,x,x
CCOC(=O)N1CCN(C(=O)c2ccc3c(=O)n(-c4ccc(F)cc4)c(=S)[nH]c3c2)CC1,5,-5,-48,28*
CCN(CC)Cc1c(O)c(Cl)cc2c(C)c(C)c(=O)oc12,1,88*,-66,7
CC(=O)N1CCC(N(CCN2CCOCC2)C(=S)Nc2ccc(C)c(C)c2)CC1,5,x,x,x
COc1ccc(Cl)cc1N(CC(=O)Nc1ccccc1C(=O)NCc1ccco1)S(C)(=O)=O,1,-19,0,46*
SMILES,RAM network inh,Yeast life ext,BB579 growth dn,Measles CPE
CC1Cc2cc(-c3csc(NC(=O)Cc4ccccc4)n3)ccc2N1S(C)(=O)=O (stereo not drawn),4,-5,-8,71*
COC(=O)Nc1sc2c(c1C(=O)NC1CC1)CCCCCC2,1,-3,-7,11
Cc1cc(C=C2C(=O)c3ccccc3C2=O)c(C)n1-c1ccc(C(=O)O)cc1,5,x,x,x
CSc1nc2c(c(=O)n1-c1ccc(F)cc1)SCC2,2,x,-28,44*
Cc1nc2c(ccc3nc(NC(=O)Cc4ccccc4)sc32)s1,11*,-3,-20,3
Cc1ccc(-c2nn(-c3ccccc3)cc2C(=O)Nc2ccc(C(=O)O)cc2)cc1,9.6*,x,x,x
CC1=[N+](C)c2c(ccc3cccnc23)C1(C)C,-2,x,x,x
CCOC(=O)c1ccc(NC(=O)COc2ccc(CNC3CCCCC3)cc2OC)cc1,0,x,x,x
COc1cc(-c2noc(-c3cccs3)n2)cc(OC)c1OC,3,-7,-35,17
COCCNC(=S)Nc1cc(OC)c(OC)cc1C#N,1,x,x,x
Cc1ccc(NC(=S)N=Nc2c(O)n(C)c3ccc(S(=O)(=O)N4CCOCC4)cc23)cc1C,9.4*,2,-37,12
O=C(CSCc1c(Cl)cccc1Cl)Nc1ccc2c(c1)OCO2,9.7*,6,-37,31
